# Article PMC4021855 (Nature chemical biology, 2013)
# Assays:
# KRS–67LR interaction = KRS–67LR interaction (Homo sapiens, UniProt Q15046); test: In vitro pull-down and IP assays; assay type: binding
# Outline: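 In vitro: 37LRP radiolabelled by coupled transcription/translation, mixed with 1 μg GST–KRS plus test compound, then GST pull-down; bound 37LRP detected by autoradiography. IP: Myc-KRS-transfected H226 cells pretreated with laminin 10 μg/ml for 1 h in serum-free medium, then test compound for 4 h. Lysates or membrane/cytosol fractions then used for IP and immunoblotting.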
# 67LR = test: Membranous 67LR level by immunoblotting; assay type: cell-based
# KRS–LR interaction [1] = molecular target: T1, KRS–LR interaction (Homo sapiens, UniProt Q15046); test: Yeast two-hybrid; assay type: cell-based; conditions: Y2H, 50 μg/ml, 6-day incubation
# Outline: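 Yeast EGY/SH cells co-expressing LexA–KRS and B42–LR grown in galactose medium lacking Ura, His, Trp and Leu, with compound at 50 μg/ml final. OD540 read after 6 days.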
# MMP-2 = MMP-2 zymography; assay type: cell-based
# Outline: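 H226 cells treated with laminin (10 μg/ml) plus test compound for 12 h. Conditioned-medium proteins run on 10% SDS-PAGE containing 1 mg/ml gelatin. Gel incubated in reaction buffer; gelatinolytic zone of MMP-2 visualised by Coomassie Blue staining.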
# H226 cells [2] = test: Matrigel invasion assay; assay type: cell-based, human
# Outline: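 Upper chamber of Transwell (8.0 μm pore polycarbonate) coated with Matrigel 1 mg/ml in cold serum-free medium and set 4 h at 37°C. H226 cells seeded on top; lower chamber held medium with laminin 10 μg/ml. Cells exposed to test compound for 24 h. Invaded cells fixed in 70% methanol, hematoxylin-stained, and counted in 3 random ×20 fields. Mean ± s.d.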
# H226 cells [3] = test: Transwell cell migration assay; assay type: cell-based, human
# Outline: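 H226 cells (1×10^5 per well) placed in the top chamber of a laminin-coated (10 μg/ml) 8.0 μm polycarbonate Transwell and left to migrate for 12 h with test compound. Migrated cells fixed in 70% methanol and stained with hematoxylin. Non-migrants swabbed off; cells counted in 3 random ×20 fields.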
# H226 cells [4] = test: MTT cell viability assay; assay type: cell-based, human; conditions: 24 h
# Outline: (§1)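 1×10^4 cells per well in 96-well plates; preincubated 1 h with laminin, then exposed to test compound for 24 h in serum-free medium. MTT (stock 5 mg/ml, diluted 10-fold) added for 30 min. Crystals dissolved in DMSO; absorbance read at […].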
# KRS = KRS (Homo sapiens, UniProt Q15046); test: KRS aminoacylation enzymatic assay; assay type: biochemical; conditions: 0 to 40 μM
# Outline: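 KRS pre-incubated with test compound (0 to 40 μM final) for 30 min at 4°C before the aminoacylation reaction. Reaction aliquots quenched and precipitated on filter plates, washed, eluted with 0.2 M NaOH, and counted on a scintillation plate reader.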
# 4T1 cells = test: 4T1 mammary fat pad breast cancer metastasis model; assay type: in vivo, mouse; conditions: oral, 100 and 300 mg/kg
# Outline: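 4×10^4 4T1 cells injected into the surgically exposed No. 2 mammary fat pad of anaesthetised 7-week-old female BALB/cAnCr mice. Primary tumours (100–150 mm³) resected on day 10. Groups of n=5 balanced by resected tumour weight. Test compound or 0.5% methyl cellulose given orally once daily from day 1 after resection. Lungs excised at day 28 post-injection, fixed in Bouin's solution, and pulmonary nodules counted.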
# [5] = Hematological metrics and blood chemistry in ICR mice; assay type: in vivo, mouse; conditions: high doses
# Tg(MMTV-PyVT) mouse = test: Tg; assay type: in vivo; conditions: 100 mg/kg intraperitoneally every other day for 6 weeks
# [6] = Pharmacokinetics analysis in male ICR mice; assay type: in vivo, mouse; conditions: 3 mg/kg
# Outline: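 Male ICR mice, n=4 per group, dosed at 3 mg/kg. Intravenous dosing as a solution in 40% dimethylformamide; oral dosing as a suspension in 0.5% methyl cellulose. About 50 μl orbital-vein blood drawn at 0.083 (i.v. only), 0.25, 0.5, 1, 2, 4, 8 and 24 h. Plasma stored at −70°C.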
# KRS–AIMP2 = KRS–AIMP2 (Homo sapiens, UniProt Q15046); test: Quantification of the KRS–AIMP2 interaction; assay type: binding; conditions: 0–100 μM
# Outline: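 AlphaScreen format. His-tagged KRS incubated overnight at 4°C with test compound (0–100 μM final). Ni-chelate donor beads (0.01 mg/ml final) added for 15 min. Acceptor beads (0.01 mg/ml final) and biotinylated AIMP2(1–48)–thioredoxin fusion then added for 1.5 h. Emission read at 520–620 nm, room temperature, triplicate.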
# KRS–LR interaction [7] = molecular target: T1, KRS–LR interaction; test: Comparison of YH16899 with BC-K01 across functional assays; conditions: most of the assays tested
# 37LRP = 37LRP (Homo sapiens, UniProt P08865); test: SPR binding analysis
# Outline: (§2)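 Proteins immobilised at 30 μg/ml in 10 mM sodium acetate pH 5.0 on a CM5 chip: His-KRS WT, 1–207 and 220–597, plus GST-37LRP. Test compound in PBS with 0.05% Tween 20 and 2% DMSO, flowed at 20 μl/min, 25°C; binding read as RU change. For GST-tagged proteins, GST-only RU subtracted. Apparent constants fitted to 1:1 binding with drifting baseline.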
# WI-26 cells [8] = test: Transwell cell migration assay; assay type: cell-based; conditions: read-out: IC50 for inhibition of migration of WI-26
# A549-RFP cells = test: A549-RFP left ventricle injection metastasis model; assay type: in vivo, mouse; conditions: 100 mg/kg oral once a day
# Outline: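 1×10^6 stable A549-RFP cells injected into the left ventricle of anaesthetised 6-week-old female BALB/cAnCr nude mice, n=10 per group. Test compound or 0.5% methyl cellulose given orally once daily from day 1 for 130 days. RFP signal of 5 random mice imaged by IVIS weekly, weeks 4–7. Body weight taken twice weekly for 50 days; survival followed to day 130.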
# KRS1–207 = KRS1–207 (Homo sapiens, UniProt Q15046); test: SPR binding analysis
# Outline: as §2
# WI-26 cells [9] = test: MTT cell viability assay; assay type: cell-based; conditions: 24 h
# Outline: as §1
# H226 cells [10] = test: Total protein synthesis; assay type: cell-based, human
# Outline: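 Compound-treated H226 cells held 30 min in Met-free medium, then labelled with [³⁵S]Met for 2 h. Cells returned to complete medium for 4 h, then lysed; radioactivity measured by scintillation counting. Lys variant used Lys-free medium and [³H]Lys.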
# Chain of KRS–67LR interaction (Q15046 whole entry): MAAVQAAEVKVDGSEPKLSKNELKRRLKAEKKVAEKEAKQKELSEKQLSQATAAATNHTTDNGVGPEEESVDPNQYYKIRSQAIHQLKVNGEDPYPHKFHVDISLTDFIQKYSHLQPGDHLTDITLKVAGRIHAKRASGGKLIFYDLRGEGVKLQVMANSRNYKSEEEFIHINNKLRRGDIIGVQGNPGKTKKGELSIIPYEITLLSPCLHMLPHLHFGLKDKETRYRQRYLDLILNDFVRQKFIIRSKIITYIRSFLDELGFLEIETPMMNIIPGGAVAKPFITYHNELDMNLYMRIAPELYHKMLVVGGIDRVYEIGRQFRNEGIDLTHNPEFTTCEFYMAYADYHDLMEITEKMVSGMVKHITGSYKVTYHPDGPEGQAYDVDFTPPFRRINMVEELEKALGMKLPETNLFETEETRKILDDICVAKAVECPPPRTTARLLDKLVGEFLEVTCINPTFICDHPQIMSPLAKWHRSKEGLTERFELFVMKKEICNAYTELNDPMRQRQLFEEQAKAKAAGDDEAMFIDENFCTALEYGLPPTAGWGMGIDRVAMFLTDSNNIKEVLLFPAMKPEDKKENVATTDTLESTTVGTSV
# T1 sequence (Q15046 whole entry): as above
# Chain of KRS1–207 (Q15046 1-207): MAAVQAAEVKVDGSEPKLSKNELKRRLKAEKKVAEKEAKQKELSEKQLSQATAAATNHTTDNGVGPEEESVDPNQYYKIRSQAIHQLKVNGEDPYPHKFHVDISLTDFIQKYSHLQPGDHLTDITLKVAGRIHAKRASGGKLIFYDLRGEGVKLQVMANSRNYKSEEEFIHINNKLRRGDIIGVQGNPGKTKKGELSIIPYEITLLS
# Chain of KRS–AIMP2 (Q15046 whole entry, the tested form may be a part): as the sequence (Q15046 whole entry) above
# Chain of KRS–AIMP2 (Q13155 1-48 partner limits assumed): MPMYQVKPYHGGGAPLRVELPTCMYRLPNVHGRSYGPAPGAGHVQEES
# Chain of KRS (Q15046 whole entry): as the sequence (Q15046 whole entry) above
smiles,measurement,setting,value
"CCC(C(=O)O)n1c(=NC(=O)c2ccc(C)cc2)sc2ccccc21 (centres unmarked) [BC-K01, 2-(2-{[4-(methyl)benzoyl]imino}benzothiazol-3-yl)butanoic acid]",effect on binding of KRS and LR,KRS–67LR interaction,reduced the binding of the two proteins
same,effect on level of 67LR in the plasma membrane,67LR,decreased the level of 67LR in the plasma membrane in a concentration-dependent manner
same,inhibition of KRS–LR interaction without affecting KRS–AIMP2 and MRS–AIMP3 pairs,KRS–LR interaction [1],specifically inhibited
same,effect on MMP-2,MMP-2,suppressed the activity of MMP-2
same,effect on cell invasion,H226 cells [2],suppressed
same,effect on cell migration,H226 cells [3],suppressed
"CCC(C(=O)O)n1c(=NC(=O)c2cccc(C(F)(F)F)c2)sc2cc(F)c(F)cc21 (centres unmarked) [YH16899, 2-(5,6-difluoro-2-{[3-(trifluoromethyl)benzoyl]imino}benzo[d]thiazol-3(2H)-yl)butanoic acid]",effect on cell viability,H226 cells [4],did not affect the cell viability
same,effect on binding of KRS and LR,KRS–67LR interaction,hindered the interaction between the two proteins
same,effect on the catalytic activity of KRS,KRS,little or no effect
same,effect on level of 67LR in the plasma membrane,67LR,decreased the amount of membranous 67LR
same,effect on body weight,4T1 cells,little or no effect on body weight
same,inhibition of tumor metastases to the lungs,4T1 cells; once a day,approximately 60%
same,side effects (hematological metrics and blood chemistry),[5],few side effects
same,effect on body weight,Tg(MMTV-PyVT) mouse,without affecting body weight
same,reduction of pulmonary nodule formation,Tg(MMTV-PyVT) mouse,approximately 70%
same,volume of distribution in vivo compared to BC-K01,[6],better volume of distribution
same,effect on MMP-2,MMP-2,suppressed the induction of MMP-2
same,change in KRS binding affinity to AIMP2,KRS–AIMP2,little or no change
same,improvement of IC50 compared to BC-K01,KRS–LR interaction [7],3- to 6 fold
same,binding to 37LRP,37LRP,did not show significant binding
same,suppression of cell invasion,"H226 cells [2]; H226 cells, Matrigel",approximately 85%
same,IC50,WI-26 cells [8],> 50 µM
same,IC50,"H226 cells [3]; Homo sapiens, NCI-H226, 12 h, read-out: IC50 for inhibition of H226 migration",8.5 ± 2.1 µM
same,effect on body weight,A549-RFP cells,did not affect the body weight
same,survival,A549-RFP cells; followed up to 130 days,greatly enhanced survival
same,reduction of average radiance (photon imaging),A549-RFP cells; up to 7 weeks,approximately 50%
same,binding to KRS1–207 compared with KRS1–597 and KRS220–597,KRS1–207,preferential binding
same,effect on cell viability,WI-26 cells [9],did not affect the cell viability
same,effect on cellular protein synthesis,H226 cells [10],little or no effect
